Publication PMC6614152 (Clinical Pharmacokinetics, 2019)
Several values for one entry are separate records, joined by “and”; a condition that tells them apart may be missing. Equal entries are not always repeated. Entries after “also recorded” stand apart in the source; their conditions may differ. Where two headings read alike, the source gives them in different places.

What was measured:
[1] = Population pharmacokinetic analysis; type: in vivo, humans
Procedure, shortened: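 Nonlinear mixed-effects model (FOCEI) fitted to 29,372 plasma concentrations from 4170 healthy and RA subjects across 12 studies (IR 1–48 mg, ER 7.5–30 mg), quantified by LC-MS/MS. Two-compartment structure: IR first-order absorption with lag time, ER mixed zero/first-order absorption with lag time, linear elimination; combined additive/proportional residual error. Below-LLOQ values were set to LLOQ/2, with later post-dose ones censored. Co-medications were time-varying covariates. Checked by VPC (400 replicates) and ER pcVPC.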

[2] = type: in vivo, humans
JAK1 = details: in vitro cellular assays; cited from earlier work
[3] = cited from earlier work
[4] = cited from earlier work; remark: listed apart in the source
CYP3A = details: strong CYP3A inhibitor ketoconazole; cited from earlier work
CYP2D6 = details: in vitro data; cited from earlier work
moderate to severe RA = details: monotherapy or in combination with csDMARDs; cited from earlier work
[5] = final model, population estimate (%RSE), outliers excluded
[6] = healthy subjects, ER formulation, population estimate
[7] = RA subjects with bodyweight < 60 kg, steady state, simulated
[8] = RA subjects with bodyweight > 100 kg, steady state, simulated

time-dependent change in upadacitinib clearance with continued treatment ([1]; CWRES versus time): no time-dependent change | dose proportionality of bioavailability ([1]; ER dose range of 7.5-30 mg): dose-proportional | effect of pH-modifying medications on upadacitinib absorption from the ER formulation ([1]; ER formulation): no effect | Bioavailability of the extended-release formulation relative to the immediate-release formulation [1, 5]: 76.2% and 76% | ISV on CL/F in phase I [1, 5]: 21% | ISV on CL/F in phase II/III [1, 5]: 37% | ISV on Vc/F in phase I [1, 5]: 24% | ISV on Vc/F in phase II/III [1, 5]: 53% | apparent oral clearance [1, 6]: 53.7 L/h | steady-state volume of distribution (sum of the central and peripheral volume of distribution) [1, 6]: 294 L | correlation of baseline hsCRP with upadacitinib clearance ([1]; in vivo): not correlated | effect of methotrexate on upadacitinib pharmacokinetics ([1]; in vivo): not affect | effect of pH-modifying agents on upadacitinib pharmacokinetics ([1]; in vivo): not affect | higher estimated upadacitinib AUC in RA subjects compared with healthy subjects ([1]; in vivo): 33% | lower upadacitinib clearance in RA subjects compared with healthy subjects ([1]; in vivo): 25% | AUC higher relative to subjects with a bodyweight of 60-100 kg [2, 7]: 5% | Cmax higher compared with subjects with a bodyweight of 60-100 kg [2, 7]: 18% | AUC lower relative to subjects with a bodyweight of 60-100 kg [2, 8]: 5% | Cmax lower compared with subjects with a bodyweight of 60-100 kg [2, 8]: 18% | AUC higher compared with RA subjects with normal renal function ([2]; RA subjects with moderate renal impairment (CrCl 30 to < 60 mL/min)): 26%
SMILES: CC[C@@H]1CN(C(=O)NCC(F)(F)F)C[C@@H]1c1cnc2cnc3[nH]ccc3n12 [upadacitinib, Upadacitinib]
effects of bodyweight and mild or moderate renal impairment on upadacitinib exposures ([1]; in vivo): statistically significant but non-clinically relevant effects; also recorded: Bodyweight and mild or moderate renal impairment had statistically significant but non-clinically relevant effects on upadacitinib exposures | selectivity for JAK1 over JAK2 (JAK1): approximately 60 fold | selectivity for JAK1 over JAK3 (JAK1): more than 100 fold | functional half-life ([3]; IR formulation): 3 to 4 h | time at which peak plasma concentrations (Cmax) were reached ([3]; after ER dosing): 2 to 4 h | time at which peak plasma concentrations (Cmax) were reached ([3]; after IR dosing): 1 to 2 h | Cmax and Cmin of ER 15 and 30 mg once daily versus IR 6 mg and 12 mg twice daily [3]: comparable | daily AUC of ER 15 and 30 mg once daily versus IR 6 mg and 12 mg twice daily [3]: equivalent | terminal half-life ([3]; following administration of the IR or ER formulations): 6 to 16 h | upadacitinib dose eliminated unchanged in urine (renal pathway) ([3]; phase I study): Approximately 20% | linearity of pharmacokinetics ([3]; range of doses evaluated in phase I and II studies): linear pharmacokinetics | effect of CYP2D6 metabolic phenotype on apparent oral clearance [4]: no effect | typical oral clearance in RA patients lower compared with healthy subjects [4]: 24% | increase in upadacitinib exposures with ketoconazole (CYP3A): approximately 75% | contribution of CYP2D6 to upadacitinib metabolism (CYP2D6): potential minor contribution | clinical signs and symptoms in subjects with moderate to severe RA compared with placebo or active comparators (moderate to severe RA): rapid and significant improvements; also recorded: significantly improved
